Screening results (PubChem BioAssay)
The list is not random: actives were taken first. Their share in the collection is about 2%.
SR-BI uptake up – SR-BI HDL lipid transfer activation; CHO ldlA[mSR-BI] cells, DiI-HDL uptake fluorescence, 3 h; 100 = double the neutral-control signal; activation, % at 12.5 µM; actives 0.096% (n = 320,000); AID 504775;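 active means mean replicate activation of at least 60% and every replicate at or above 60%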
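Test system: SR-BI-overexpressing, LDLR-lacking CHO cells; Medium: Ham's F12 with 0.5% BSA, HEPES 25 mM, pH 7.4; Schedule: 3 h, 37 °C; Technique: bottom-read fluorescence, 550/595 nm.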
NSD2 HMT inh – blocks human histone methyltransferase NSD2. O96028. NSD2 peptide methylation, AlphaScreen, 120 min. inhibition, % at 12.5 µM. actives 0.54% (n = 310,000). AID 743445; in the data active means inhibition above about 50%
HGIII-sPLA2 inh – Blocks human group III sPLA2 activity. actives 0.56% (n = 370,000). AID 743126. QFRET BODIPY PC-A2 liposome hydrolysis, fluorescence. inhibition, % at 12.2 µM;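 active means inhibition above mean plus 3 SD of compounds lying within the high and low control bounds, cut at about 19% in these data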
SR-BI HDL uptake – mouse SR-BI HDL lipid transfer inhibition; Q61009; ldlA[mSR-BI] CHO cells, DiI-HDL uptake fluorescence, 3 h; inhibition, % at 12.5 µM; actives 0.96% (n = 320,000);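 active means mean replicate inhibition of at least 70% and a set share of replicates each scoring 70 or more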
Target sequence (Q61009 whole entry, looked up): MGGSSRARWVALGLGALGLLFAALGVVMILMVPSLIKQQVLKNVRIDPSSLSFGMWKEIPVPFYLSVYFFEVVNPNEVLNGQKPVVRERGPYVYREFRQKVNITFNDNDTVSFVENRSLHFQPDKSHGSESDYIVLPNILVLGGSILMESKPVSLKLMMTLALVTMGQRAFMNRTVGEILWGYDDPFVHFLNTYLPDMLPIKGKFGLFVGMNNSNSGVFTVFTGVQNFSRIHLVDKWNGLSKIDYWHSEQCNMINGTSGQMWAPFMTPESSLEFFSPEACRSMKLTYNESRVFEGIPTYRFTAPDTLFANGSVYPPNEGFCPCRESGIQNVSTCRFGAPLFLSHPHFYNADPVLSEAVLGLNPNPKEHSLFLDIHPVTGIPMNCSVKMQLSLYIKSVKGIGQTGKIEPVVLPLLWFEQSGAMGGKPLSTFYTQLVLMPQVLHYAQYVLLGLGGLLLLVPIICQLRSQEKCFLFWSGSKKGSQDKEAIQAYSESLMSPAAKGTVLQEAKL
ARNT TACC3 PPI – ARNT/TACC3 interaction disruption; AlphaScreen His-ARNT PAS-B/GST-TACC3 binding, luminescence; TACC3 fragment carries E629A point mutation; Q9Y6A5; inhibition, % at 9.99 µM; actives 0.66% (n = 390,000);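 active means mean inhibition of replicates at least 50% and at least half of replicates each reaching 50%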
XiGFP reactiv – X-chromosome reactivation activator; actives 0.055% (n = 360,000); XiGFP mouse fibroblasts, % GFP-positive cells imaging, 3 d; cells co-treated with 5-aza-dC sensitizer; scaled so ellipticine positive control = 100%; activation, % at 7.58 µM;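 active means mean normalized replicate activation at least 10% and every replicate at or above 10%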
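Assay system: SV40-immortalized XiGFP fibroblast cells, line 68-5-11; buffer or medium: DMEM plus 5-aza-dC sensitizer; compound: one concentration, pinned; timing: compounds 3 days, fix/stain 15 min at room temperature; benchmarks: positive control ellipticine, 6 µM final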
Numbers stand for hits.

What do the screens show for `O=C(N/N=C/c1ccc2nccnc2c1)c1ccncc1`?
SR-BI uptake up: 355; NSD2 HMT inh: inactive; HGIII-sPLA2 inh: inactive; SR-BI HDL uptake: inactive; ARNT TACC3 PPI: inactive; XiGFP reactiv: inactive

What do the screens show for `COc1ccc(C(=O)N2CCOC2CNC(=O)C(=O)NCc2ccccc2)cc1` (centres undefined)?
NSD2 HMT inh: inactive; HGIII-sPLA2 inh: inactive; XiGFP reactiv: inactive

Results for COc1ccc(/C(=N/Nc2ncnc3ccccc23)C(=O)O)cc1 ?
SR-BI uptake up: inactive; NSD2 HMT inh: inactive; HGIII-sPLA2 inh: inactive; SR-BI HDL uptake: inactive; ARNT TACC3 PPI: 60.1; XiGFP reactiv: inactive

What do the screens show for `CC(=O)Nc1cncc(-c2cccc(N(C)C)c2)n1`?
NSD2 HMT inh: inactive; HGIII-sPLA2 inh: inactive; XiGFP reactiv: inactive

What do the screens show for `Cc1cccc(N2C(=O)CC(SC(=Nc3ccccc3)Nc3ccccc3)C2=O)c1` (centres undefined)?
SR-BI uptake up: inactive; NSD2 HMT inh: inactive; HGIII-sPLA2 inh: inactive; SR-BI HDL uptake: 74; ARNT TACC3 PPI: inactive

What do the screens show for `Cc1ccc(-c2cn3nc(-c4ccccc4)c(-c4ccccc4)nc3n2)cc1`?
NSD2 HMT inh: inactive; HGIII-sPLA2 inh: inactive; XiGFP reactiv: 78

What do the screens show for `Cc1ccc(-c2c(C)cc3oc(=O)cc(-c4ccccc4)c3c2C)cc1`?
SR-BI uptake up: inactive; HGIII-sPLA2 inh: inactive; SR-BI HDL uptake: 78; ARNT TACC3 PPI: inactive; XiGFP reactiv: inactive

How did Cc1ccccc1C(=O)Nc1cccc(C(=O)N/N=C/c2ccccn2)c1 do in these assays?
SR-BI uptake up: inactive; HGIII-sPLA2 inh: inactive; SR-BI HDL uptake: inactive; ARNT TACC3 PPI: 46; XiGFP reactiv: inactive

What do the screens show for `CC(C)NC(=O)N1C[C@H]2[C@@H](c3ccccc31)[C@H](CO)N2C(=O)c1ccccn1`?
ARNT TACC3 PPI: inactive; XiGFP reactiv: inactive

Results for O=C(N/N=C/c1ccccc1)c1cc[n+]([O-])cc1 ?
NSD2 HMT inh: inactive; HGIII-sPLA2 inh: inactive; ARNT TACC3 PPI: inactive; XiGFP reactiv: inactive

What do the screens show for `CCN1CCN(C(=O)c2ccc(Cl)c(S(=O)(=O)N(C)c3ccccc3)c2)CC1`?
SR-BI uptake up: inactive; NSD2 HMT inh: inactive; HGIII-sPLA2 inh: inactive; SR-BI HDL uptake: inactive; ARNT TACC3 PPI: inactive; XiGFP reactiv: inactive

How did COc1ccc(Cl)cc1NC(=O)CNCc1cccs1 do in these assays?
SR-BI uptake up: inactive; NSD2 HMT inh: inactive; HGIII-sPLA2 inh: inactive; SR-BI HDL uptake: inactive; ARNT TACC3 PPI: inactive; XiGFP reactiv: inactive

Results for Cc1cc(=O)oc2cc(OCc3cc4c(cc3Cl)OCO4)ccc12 ?
SR-BI uptake up: inactive; NSD2 HMT inh: inactive; HGIII-sPLA2 inh: inactive; SR-BI HDL uptake: 83; ARNT TACC3 PPI: inactive

How did C[C@@H]1CN([C@H](C)CO)C(=O)c2cc(NC(=O)C3CCCCC3)ccc2O[C@@H](C)CCCCO[C@H]1CN(C)C(=O)Nc1ccc(C(F)(F)F)cc1 do in these assays?
ARNT TACC3 PPI: inactive; XiGFP reactiv: inactive

Results for COc1ccc(-c2cc(C(=O)Nc3sc4c(c3C#N)CCCC4)c3ccccc3n2)cc1OC ?
SR-BI uptake up: inactive; NSD2 HMT inh: inactive; HGIII-sPLA2 inh: inactive; SR-BI HDL uptake: 85; ARNT TACC3 PPI: inactive

What do the screens show for `COCC(=O)N(C)C[C@H]1Oc2ncc(C#CCC3CCCC3)cc2C(=O)N([C@H](C)CO)C[C@@H]1C`?
ARNT TACC3 PPI: inactive; XiGFP reactiv: inactive

Results for Clc1ccc(-c2csc(N/N=C/c3ccc4c(c3)OCO4)n2)cc1 ?
SR-BI uptake up: inactive; NSD2 HMT inh: inactive; HGIII-sPLA2 inh: inactive; SR-BI HDL uptake: 109; ARNT TACC3 PPI: inactive; XiGFP reactiv: inactive

How did CCN(CC)c1ccc(/C=N/NC(=O)c2ccco2)c(O)c1 do in these assays?
SR-BI uptake up: inactive; NSD2 HMT inh: inactive; HGIII-sPLA2 inh: inactive; SR-BI HDL uptake: inactive; ARNT TACC3 PPI: 74; XiGFP reactiv: inactive

How did COc1ccc(OC)c(/C=C2\NC(=O)NC2=O)c1 do in these assays?
SR-BI uptake up: inactive; NSD2 HMT inh: inactive; HGIII-sPLA2 inh: inactive; SR-BI HDL uptake: inactive; ARNT TACC3 PPI: inactive; XiGFP reactiv: inactive

Results for Cc1cc(Oc2ccc(=O)n(C)n2)nc(SCC(N)=O)n1 ?
SR-BI uptake up: inactive; NSD2 HMT inh: inactive; HGIII-sPLA2 inh: inactive; SR-BI HDL uptake: inactive; ARNT TACC3 PPI: inactive; XiGFP reactiv: inactive

Results for CCc1ccc(OCC(=O)Nc2ccc(N3CCN(C(=O)c4ccccc4)CC3)cc2)cc1 ?
SR-BI uptake up: inactive; NSD2 HMT inh: inactive; HGIII-sPLA2 inh: inactive; SR-BI HDL uptake: inactive; ARNT TACC3 PPI: inactive; XiGFP reactiv: inactive

Results for O=C(N/N=C/c1ccc(Br)s1)c1ccc([N+](=O)[O-])cc1 ?
SR-BI uptake up: inactive; NSD2 HMT inh: inactive; HGIII-sPLA2 inh: inactive; SR-BI HDL uptake: inactive; ARNT TACC3 PPI: inactive; XiGFP reactiv: 97

What do the screens show for `COc1cccc(C(=O)Nc2ccc3nc(N4CCOCC4)cc(C)c3c2)c1`?
SR-BI uptake up: inactive; HGIII-sPLA2 inh: inactive; SR-BI HDL uptake: 79; ARNT TACC3 PPI: inactive; XiGFP reactiv: inactive

Results for N#C[C@H]1[C@@H](c2ccc(C#CC3CCCC3)cc2)[C@H](CO)N1C(=O)c1cccc(F)c1 ?
XiGFP reactiv: inactive

Results for COc1ccc(-c2nc(CS(=O)(=O)CC(=O)NCCc3ccc(C)cc3)c(C)o2)cc1 ?
NSD2 HMT inh: inactive; HGIII-sPLA2 inh: inactive; SR-BI HDL uptake: 99; ARNT TACC3 PPI: inactive; XiGFP reactiv: inactive

Results for COc1cc(C(=O)Nc2ccc(N3CCN(C(=O)c4ccc(C)cc4)CC3)cc2)cc(OC)c1OC ?
NSD2 HMT inh: inactive; HGIII-sPLA2 inh: inactive; SR-BI HDL uptake: 76; ARNT TACC3 PPI: inactive; XiGFP reactiv: inactive

How did O=C(c1ccsc1)N1CCCC(N2CCN(c3ccccc3F)CC2)C1 (centres undefined) do in these assays?
SR-BI uptake up: inactive; NSD2 HMT inh: inactive; HGIII-sPLA2 inh: inactive; SR-BI HDL uptake: inactive; ARNT TACC3 PPI: inactive; XiGFP reactiv: inactive

What do the screens show for `COc1cc(/C=N/Nc2nc3ccccc3o2)cc(OC)c1O`?
SR-BI uptake up: inactive; NSD2 HMT inh: inactive; HGIII-sPLA2 inh: inactive; SR-BI HDL uptake: inactive; ARNT TACC3 PPI: inactive

How did CC(C)n1nccc1N(Cc1ccc(C#N)cc1)S(=O)(=O)c1ccccc1 do in these assays?
NSD2 HMT inh: inactive; HGIII-sPLA2 inh: inactive; ARNT TACC3 PPI: inactive; XiGFP reactiv: inactive

How did CC(=O)Nc1sc(/C(C#N)=C\c2cccc(Cl)c2)nc1-c1ccc(C)cc1 do in these assays?
SR-BI uptake up: inactive; NSD2 HMT inh: inactive; HGIII-sPLA2 inh: inactive; SR-BI HDL uptake: 82; ARNT TACC3 PPI: inactive; XiGFP reactiv: inactive

What do the screens show for `NNC(=O)c1ccc(N2CCc3ccccc32)c([N+](=O)[O-])c1`?
SR-BI uptake up: inactive; NSD2 HMT inh: inactive; HGIII-sPLA2 inh: inactive; SR-BI HDL uptake: 79; ARNT TACC3 PPI: inactive; XiGFP reactiv: inactive
